The IC50 is the concentration needed to halve the response being measured. Higher therefore signals weaker potency in that assay.

Activity calls are given as the source filed them. No cut-off for these calls is given here.

Assay [1] has as its system B16-F10. Nature of the assay: Cytotoxicity against mouse B16F10 cells at 100 uM after 24 hrs by MTT assay relative to control. The assay is classed as functional. The gist of the method: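 Single-concentration screen in which B16-F10 cells (1 × 10⁵) were exposed to 100 µM compound for 24 h. Viability was read by MTT, with control optical density set as 100%. Three experiments in triplicate, mean ± S.E.M.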
For orientation: Formazan colour is commonly taken as a measure of viable cells.

Assay [2] relates to B16-F10. As to the kind of experiment: Induction of apoptosis in mouse B16F10 cells assessed as DNA fragmentation at IC50 after 24 hrs by gel electrophoresis. The assay is classed as functional, cell-based. The method, boiled down:
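DNA ladder assay: 5 × 10⁵ B16-F10 cells were treated for 24 h with each compound at its cell-viability IC50 (DMSO 0.1% final). DNA was ethanol-precipitated, RNase A-treated at 37 °C for 1 h, run on 1.5% agarose and stained with ethidium bromide.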

The test system of assay [3] is B16-F10. Nature of the assay: Cytotoxicity against mouse B16F10 cells after 72 hrs by MTT assay. The assay is classed as functional, cell-based. Conditions: B16-F10, 72 h. The gist of the method: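 MTT viability assay on B16-F10 cells seeded at 1 × 10⁴ cells/well. Compounds were dissolved in DMSO (0.1% final) and tested over 0–40 µM for 72 h at 37 °C in triplicate. MTT was added for 3 h and formazan dissolved in acidified isopropanol (HCl 0.04 M). Absorbance read at 540 nm. IC50 taken from concentration–response curves against untreated control.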

Assay [4] relates to B16-F10. As to the kind of experiment: Induction of apoptosis in mouse B16F10 cells assessed as decrease in ATP level after 24 hrs by bioluminescent assay. Format: functional, cell-based. The method, boiled down: (§1)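 Intracellular ATP was measured by luciferin–luciferase bioluminescence. About 3 × 10⁵ B16-F10 cells were exposed to 0–100 µM compound for 24 h, pelleted, and extracted with 1.25% trichloroacetic acid on ice for 30 min. Extracts were neutralized with Tris-acetate 1 M pH 7.5 and diluted 4-fold before reading. Three experiments in triplicate.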

Assay [5] deals with B16-F10. As to the kind of experiment: Induction of apoptosis in mouse B16F10 cells assessed as decrease in total glutathione level up to 100 uM after 24 hrs by glutathione reductase method. Format: functional, cell-based. The gist of the method: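 About 3 × 10⁵ B16-F10 cells were treated with 0–100 µM compound for 24 h. A mitochondria-enriched fraction was prepared by centrifugation after homogenization in Tris-sucrose buffer and sonication. Total glutathione (GSH + GSSG) was assayed by the glutathione reductase/DTNB/NADPH method in phosphate buffer 100 mM pH 7.4. Absorbance at 412 nm was read every minute for 5 min against a GSH standard curve.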

Assay [6] relates to B16-F10. As to the kind of experiment: Induction of necrosis in mouse B16F10 cells assessed as alteration in ATP level up to 100 uM after 24 hrs by bioluminescent assay. The assay is classed as functional, cell-based. The method, boiled down:
as §1

Consider `COc1cc(O)c(C(=O)/C=C/c2cccc(Cl)c2)c(OC)c1`, for which, in the assay on B16-F10 [1], the result was inactive.
On the same count and under the same terms, the value for `O=C(/C=C/c1ccc2ccccc2c1)c1ccccc1O` was “inactive”; that for `COc1cc(OC)c(C(=O)/C=C/c2ccccc2Cl)c(O)c1Br` was “inactive”.
On to `O=C(/C=C/c1cccc2ccccc12)c1cccc(O)c1`, for which the result in the assay on B16-F10 [2] and with B16-F10 [5] was Active. In the assay on B16-F10 [3], this molecule gave a 50% inhibitory concentration (IC50) of 12 µM. Besides, the Activity with B16-F10 [1] is 97.7%; with B16-F10 [4], “Dose-dependent effect”.
Turning to `COc1cc(C(=O)/C=C/c2ccc3ccccc3c2)ccc1O`, the outcome in the assay on B16-F10 [1] was inactive.
Still for that read-out and setting: the value for `COc1cc(O)c(C(=O)/C=C/c2cccc3ccccc23)c(OC)c1` was “inactive”; that for `COc1ccc(/C=C/C(=O)c2c(OC)cc(OC)c(Br)c2O)cc1` was “inactive”.
The same measure, in the same setting: the value for `COc1cc(OC)c(C(=O)/C=C/c2ccc([N+](=O)[O-])cc2)c(O)c1Br` was “inactive”; that for `COc1cc(OC)c(C(=O)/C=C/c2c(OC)cccc2OC)c(O)c1Br` was “inactive”.
Regarding `COc1cc(OC)c(C(=O)/C=C/c2ccccc2C(=O)O)c(O)c1Br`, the outcome in the assay on B16-F10 [2] and in the assay with B16-F10 [6] was inactive. The half-inhibitory concentration (IC50) in the assay on B16-F10 [3] amounted to 30 µM. The molecule also displayed an Activity in the assay with B16-F10 [1] of 50%.
Consider `CCCCOc1ccc(/C=C/C(=O)c2c(OC)cc(OC)c(Br)c2O)cc1`, for which the result in the assay with B16-F10 [1] was inactive.
`O=C(/C=C/c1cccc2ccccc12)c1ccccc1O`: the outcome with B16-F10 [2] and with B16-F10 [5] was Active. Further, in the assay with B16-F10 [3], the midpoint of inhibition, the IC50, lay at 17 µM. Besides, the Activity is 75.2% in the assay with B16-F10 [1] and “Dose-dependent effect” with B16-F10 [4].
For `COc1cc(O)c(C(=O)/C=C/c2cccc([N+](=O)[O-])c2)c(OC)c1`, the result in the assay on B16-F10 [1] was inactive.

The record behind these values is ChEMBL document CHEMBL1137752, “Hydroxychalcones induce apoptosis in B16-F10 melanoma cells via GSH and ATP depletion” (Eur J Med Chem, 2009).
